Data set [1] in a line: folding enthalpy; higher = less favourable; fluorescence melt of hairpins on a sequencing array, two-state fit. The note with it: sodium 0.088 M. The method, boiled down: (§1)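 Cy3 fluorescence of library hairpins on a sequenced MiSeq flow cell, with annealed Cy3 and quencher oligos, was imaged in 50 mM Na-HEPES pH 8.0, 25 mM NaCl in 2.5 °C steps up to 60 °C. Signals were normalised to pre-quench Cy3 and to control variants. Melting temperature and folding enthalpy came from bootstrapped two-state fits, inverse-variance combined over four replicates. Fitted temperatures were raised by 9.35 °C to match UV melts.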

A short description of data set [2]: melting temperature; fluorescence melt of hairpins on a sequencing array, two-state fit, raised by 9.35 °C to match UV melts. The note with it: sodium 0.088 M. The method, boiled down:
as §1

In the case of GGCTGTCGAAAGACCGCC (((.(((....))).))), in data set [1], the folding enthalpy is -36.6 kcal/mol. The Tm in data set [2] is 56.6 °C.

For the sequence GAAGCAGGAAACTGCCTC ((.((((....)))).)), the folding enthalpy in data set [1] is -13.2 kcal/mol. Further, the Tm in data set [2] is 34.5 °C.

As to GCACGGCGAAAGCCTAGC ((..(((....)))..)), the folding enthalpy in data set [1] is -14.4 kcal/mol. In addition, the Tm in data set [2] worked out at 39.5 °C.

With GCTGAGGGAAACCTCAAC (.(((((....))))).), the folding enthalpy in data set [1] was -18.9 kcal/mol. Also, in data set [2], the Tm amounted to 36.6 °C.

For GGCCTCGGAAACAAGGCC (((((.(....).))))), in data set [1], the folding enthalpy is -34.5 kcal/mol. In data set [2], the Tm came out at 51.9 °C.

With GAGCAGGAAACTGCTC ((((((....)))))), the folding enthalpy in data set [1] is -37.8 kcal/mol. Also, in data set [2], the Tm amounted to 62.3 °C.

Turning to GGTCAAGAAATTGACC ((((((....)))))), in data set [1], the folding enthalpy was -41.4 kcal/mol. For the same sequence, the Tm in data set [2] was 52.7 °C.

On to GCTCTGCGAAAGCATGGC ((..(((....)))..)), for which, in data set [1], the folding enthalpy was -19.6 kcal/mol. Besides, the Tm in data set [2] was 40.1 °C.

As for GCTCCGCGAAAGCAGGGC ((.(.((....)).).)), the folding enthalpy in data set [1] is -16 kcal/mol. In addition, in data set [2], the Tm was determined as 50.1 °C.

In the case of GGAACCGAAAGGTCATCC ((((((....)))..))), the folding enthalpy in data set [1] was -10.8 kcal/mol. For the same sequence, in data set [2], the Tm was 28.6 °C.

Turning to GACTGTGAAAACAGTC ((((((....)))))), the folding enthalpy in data set [1] is -34.1 kcal/mol. The Tm in data set [2] turned out to be 58.5 °C.

CGAGGCGGAAACGCGTCG (((.(((....))).))): the folding enthalpy in data set [1] was -32.1 kcal/mol. The Tm in data set [2] was found to be 62.5 °C.

As for GATCGTGCACACGATC ((((((....)))))), the folding enthalpy in data set [1] is -41.3 kcal/mol. In addition, the Tm in data set [2] was 64.7 °C.

Take GCGATCGAAAGATAACGC ((((((....)))..))): in data set [1], the folding enthalpy is -26.2 kcal/mol. In data set [2], the Tm amounted to 44.3 °C.

As to GATCCTACAAAGGATC ((((((....)))))), in data set [1], the folding enthalpy is -36.3 kcal/mol. Further, in data set [2], the Tm worked out at 49.5 °C.

GCGCAGCGAAAGCGTCGC (((..((....))..))): in data set [1], the folding enthalpy was -13.3 kcal/mol. Also, the Tm in data set [2] was found to be 58.9 °C.

On to GATCCTCCTAGGATC ((((((...)))))), for which the folding enthalpy in data set [1] was -39.2 kcal/mol. Moreover, the Tm in data set [2] came out at 54 °C.

TCTAGGAAACTAGA (((((....))))): the folding enthalpy in data set [1] was -10.5 kcal/mol. Besides, the Tm in data set [2] is 29.7 °C.

Regarding GATATACGAAAGTAGATC (((.(((....))).))), the folding enthalpy in data set [1] is -31.1 kcal/mol. Moreover, the Tm in data set [2] came out at 44.1 °C.

As for GAACAGGGAAACCTGTTC (((((((....))))))), in data set [1], the folding enthalpy is -37.8 kcal/mol. Further, the Tm in data set [2] amounted to 59.4 °C.

As to GGTCCCGAAAGGGTACC ((((((....))).))), the folding enthalpy in data set [1] is -23.4 kcal/mol. For the same sequence, the Tm in data set [2] came out at 55.5 °C.

On to GATCATGCTAATGATC ((((((....)))))), for which the folding enthalpy in data set [1] is -42.7 kcal/mol. Also, the Tm in data set [2] was 57.2 °C.

With GCAAACGGAAACGCTTGC ((((.((....)).)))), the folding enthalpy in data set [1] is -35.1 kcal/mol. Besides, the Tm in data set [2] came to 47.6 °C.

Turning to GTCGGTGGAAACATCGAC ((((.((....)).)))), in data set [1], the folding enthalpy is -45.1 kcal/mol. Further, in data set [2], the Tm came to 53.9 °C.

For the sequence GCGGTTAACCGC ((((....)))), the folding enthalpy in data set [1] was -28.7 kcal/mol. Moreover, the Tm in data set [2] was found to be 66.7 °C.

As to GCAACGTCGAAAGACTGC (((..(((....)))))), the folding enthalpy in data set [1] was -20.1 kcal/mol. The Tm in data set [2] worked out at 39.1 °C.

Regarding CGGCTCGGAAACGACCCG (((.(((....))).))), the folding enthalpy in data set [1] was -29.4 kcal/mol. Moreover, in data set [2], the Tm was found to be 42.9 °C.

Consider GCTAATGCGAAAGCAAGC (((..(((....)))))), for which, in data set [1], the folding enthalpy is -16.4 kcal/mol. Further, the Tm in data set [2] amounted to 36.1 °C.

Take GCGCCCGAAAGGGACGC ((((((....))).))): in data set [1], the folding enthalpy was -27.1 kcal/mol. Besides, the Tm in data set [2] was 68.1 °C.

As for GCGCAGCCGAAAGGCCGC (((..(((....)))))), in data set [1], the folding enthalpy was -16.7 kcal/mol. For the same sequence, the Tm in data set [2] turned out to be 57.9 °C.

Regarding GTTGCCGAAAGGCTCAAC ((((((....)))..))), the folding enthalpy in data set [1] is -7.95 kcal/mol. Also, the Tm in data set [2] amounted to 29.8 °C.

For GGTAGCGAAAGCTAGACC ((((((....)))..))), the folding enthalpy in data set [1] was -14.3 kcal/mol. The Tm in data set [2] was 40.1 °C.

As for GTGTCCGAAAGGAGCAC ((((((....))).))), in data set [1], the folding enthalpy is -23.9 kcal/mol. In addition, the Tm in data set [2] stood at 49 °C.

As for GTCTACCGAAAGGTCGAC (((.(((....))).))), in data set [1], the folding enthalpy is -33.9 kcal/mol. In addition, the Tm in data set [2] is 48.7 °C.

In the case of GAACACGGAAACGCGTTC ((((.((....)).)))), in data set [1], the folding enthalpy is -35.8 kcal/mol. Besides, the Tm in data set [2] is 48.1 °C.

As for GACAGAGGAAACTCTGTC (((((((....))))))), the folding enthalpy in data set [1] is -41.3 kcal/mol. Besides, the Tm in data set [2] amounted to 60.6 °C.

In the case of GGTGTCGGAAACAACACC (((((.(....).))))), in data set [1], the folding enthalpy was -36.1 kcal/mol. Further, the Tm in data set [2] came to 45.2 °C.

The values are drawn from the array DNA melting data of Ke et al. (doi:10.1101/2024.01.08.574731).
